Reference: publication PMC2606940 (The Journal of General Physiology, 2009)
Substitutions are numbered along the chain they refer to. Like-named read-outs stand apart in the source and are kept apart here.

Tests used:
Type in all cases: cell-based
CLC-0 E166W mutant = biological target: T1, CLC-0 E166W mutant (Torpedo marmorata, UniProt P21564, C212S/E166W); conditions: read-out: Apparent affinity (K1/2)
T1 sequence (P21564 1-805 E166W/C212S): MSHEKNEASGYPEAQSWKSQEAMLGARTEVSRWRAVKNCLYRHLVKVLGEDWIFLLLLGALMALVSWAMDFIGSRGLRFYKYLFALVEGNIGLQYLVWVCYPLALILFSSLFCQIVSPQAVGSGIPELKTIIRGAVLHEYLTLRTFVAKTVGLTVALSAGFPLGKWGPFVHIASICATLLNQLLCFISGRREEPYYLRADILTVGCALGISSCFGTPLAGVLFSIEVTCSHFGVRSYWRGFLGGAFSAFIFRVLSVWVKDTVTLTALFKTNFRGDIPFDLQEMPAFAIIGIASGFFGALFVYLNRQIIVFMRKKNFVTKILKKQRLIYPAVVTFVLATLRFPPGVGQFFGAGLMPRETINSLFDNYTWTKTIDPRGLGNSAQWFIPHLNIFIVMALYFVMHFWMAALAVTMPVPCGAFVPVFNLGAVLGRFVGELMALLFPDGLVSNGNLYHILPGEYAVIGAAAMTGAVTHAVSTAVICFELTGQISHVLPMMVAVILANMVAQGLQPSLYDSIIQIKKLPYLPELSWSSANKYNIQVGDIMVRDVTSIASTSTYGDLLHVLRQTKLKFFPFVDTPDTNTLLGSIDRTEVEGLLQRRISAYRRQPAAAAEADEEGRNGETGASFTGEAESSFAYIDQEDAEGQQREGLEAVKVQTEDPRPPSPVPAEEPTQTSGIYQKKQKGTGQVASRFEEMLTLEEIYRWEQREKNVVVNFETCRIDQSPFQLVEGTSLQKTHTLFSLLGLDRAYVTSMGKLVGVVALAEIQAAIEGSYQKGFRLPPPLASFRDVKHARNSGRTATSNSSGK
How it was run: (§1)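 CLC-0 mutants in the C212S background were transfected into HEK293 cells with lipofectamine and recorded 1–3 d later as excised inside-out patches. Both sides held 130 mM NaCl, 5 mM MgCl2, 10 mM HEPES and 1 mM EGTA, pH 7.4. CPA was perfused continuously onto the cytoplasmic face. Steady-state current over the last 10 ms was normalized to bracketing blocker-free controls and fitted to a Langmuir function for K1/2. Values are mean ± SEM of ~4–6 patches.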

CLC-0 E166L mutant = biological target: T2, CLC-0 E166L mutant (Torpedo marmorata, UniProt P21564, C212S/E166L); conditions: for IC50: read-out: Apparent affinity (K1/2)
T2 sequence (P21564 1-805 E166L/C212S): T1 sequence (P21564 1-805 E166W/C212S) with W166L
How it was run: as §1

CLC-0 E166N mutant = biological target: T3, CLC-0 E166N mutant (Torpedo marmorata, UniProt P21564, C212S/E166N); conditions: read-out: Apparent affinity (K1/2)
T3 sequence (P21564 1-805 E166N/C212S): T1 sequence (P21564 1-805 E166W/C212S) with W166N
How it was run: as §1

Row | Structure (SMILES) | IC50 (CLC-0 E166W mutant; −80 mV) | IC50 (CLC-0 E166W mutant; −100 mV) | IC50 (CLC-0 E166W mutant; −120 mV) | IC50 (CLC-0 E166W mutant; −140 mV) | IC50 (CLC-0 E166W mutant; −160 mV) | IC50 (CLC-0 E166L mutant; −40 mV) | IC50 (CLC-0 E166L mutant; −60 mV) | IC50 (CLC-0 E166L mutant; −80 mV) | IC50 (CLC-0 E166L mutant; −100 mV) | IC50 (CLC-0 E166L mutant; −120 mV) | IC50 (CLC-0 E166L mutant; −140 mV) | IC50 (CLC-0 E166L mutant; −160 mV) | IC50 (CLC-0 E166N mutant; −40 mV) | IC50 (CLC-0 E166N mutant; −60 mV) | IC50 (CLC-0 E166N mutant; −80 mV) | IC50 (CLC-0 E166N mutant; −100 mV) | IC50 (CLC-0 E166N mutant; −120 mV) | IC50 (CLC-0 E166N mutant; −140 mV) | IC50 (CLC-0 E166N mutant; −160 mV) | further results
1 | O=C(O)COc1ccc(Cl)cc1 [CPA, p-chlorophenoxy acetate] | 6660 ± 980 µM | 3490 ± 410 µM | 1860 ± 220 µM | 970 ± 130 µM | 550 ± 70 µM | 4640 ± 190 µM | 2610 ± 80 µM | 1460 ± 30 µM | 800 ± 20 µM | 470 ± 10 µM | 280 ± 10 µM | 180 ± 10 µM | 9750 ± 570 µM | 5780 ± 220 µM | 3270 ± 90 µM | 1850 ± 40 µM | 1060 ± 20 µM | 620 ± 20 µM | 380 ± 10 µM | IC50 (CLC-0 E166W mutant; −60 mV): 13200 ± 2100 µM; block of current (CLC-0 E166L mutant; 0.3 mM CPA, −160 mV): ~60%
2 | CCCCCCCC(=O)O [octanoate] | 19200 ± 3300 µM | 13000 ± 2000 µM | 8600 ± 1300 µM | 5530 ± 870 µM | 3500 ± 590 µM | 342 ± 53 µM | 192 ± 22 µM | 106 ± 10 µM | 57 ± 5 µM | 32 ± 3 µM | 18 ± 2 µM | 11 ± 1 µM | 4930 ± 180 µM | 2550 ± 47 µM | 1340 ± 29 µM | 694 ± 18 µM | 380 ± 9 µM | 212 ± 4 µM | 125 ± 2 µM | 
